Experimental data: ChEMBL document CHEMBL2331158, “Isocoumarin derivatives and benzofurans from a sponge-derived Penicillium sp. fungus” (2013)
≈ marks a conversion by molar mass, not a printed value. Calls of active or inactive are those of the source. The rule behind the calls is not given here.

Assays:
Bacillus cereus = test: Antibacterial activity against Bacillus cereus ACCC 11077 assessed as growth inhibition after 18 hrs by broth dilution method; details: ACCC 11077, 18 h
Vibrio parahaemolyticus = test: Antibacterial activity against Vibrio parahaemolyticus ATCC 17802 assessed as growth inhibition after 18 hrs by broth dilution method; assay type: functional; details: ATCC 17802, 18 h
How it was run: (§1)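 Conventional broth dilution assay, run across a panel of nine bacterial strains (Gram-positive and Vibrio species included), with ciprofloxacin as the positive control.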

HL-60 = test: Cytotoxicity against human HL60 cells assessed as cell viability after 6 days by MTT assay; assay type: functional, cell-based
A549 = test: Cytotoxicity against human A549 cells assessed as cell viability after 6 days by MTT assay; assay type: functional, cell-based
Staphylococcus aureus = test: Antibacterial activity against Staphylococcus aureus ATCC 27154 assessed as growth inhibition after 18 hrs by broth dilution method; assay type: functional; details: ATCC 27154, 18 h
How it was run: as §1

Staphylococcus = test: Antibacterial activity against Staphylococcus albus ATCC 8799 assessed as growth inhibition after 18 hrs by broth dilution method; assay type: functional; details: ATCC 8799, 18 h
How it was run: as §1

K562 = test: Cytotoxicity against human K562 cells assessed as cell viability after 6 days by MTT assay; assay type: functional, cell-based

Row | SMILES | MIC (Bacillus cereus) | MIC (Vibrio parahaemolyticus) | Activity (HL-60) | Activity (A549) | MIC (Staphylococcus aureus) | MIC (Staphylococcus) | Activity (K562)
1 | CC(O)c1coc(=O)c2c(O)cc(O)c(O)c12 (stereo not given) | 6.25 µM (≈ 1.49 µg/mL) | 6.25 µM (≈ 1.49 µg/mL) | inactive | inactive | 12.5 µM (≈ 2.98 µg/mL) | > 25 µM | inactive
2 | COc1cc(O)cc2c(COC(C)=O)c(C)oc12 [PENICIFURAN B] | > 25 µM | > 25 µM | inactive | inactive | > 25 µM | 12.5 µM (≈ 3.13 µg/mL) | inactive
3 | C[C@H](O)CCC[C@@H]1Cc2cccc(O)c2C(=O)O1 [ASPERGILLUMARIN B] | > 25 µM | > 25 µM | inactive | inactive | > 25 µM | 12.5 µM (≈ 3.13 µg/mL) | inactive
4 | CC(=O)c1coc2c(O)cc(O)cc12 [PENICIFURAN D] | 25 µM (≈ 4.8 µg/mL) | 25 µM (≈ 4.8 µg/mL) | inactive | inactive | > 25 µM | 25 µM (≈ 4.8 µg/mL) | inactive
5 | COc1cc(O)cc2c(CO)c(C)oc12 [PENICIFURAN A] | 12.5 µM (≈ 2.6 µg/mL) | 25 µM (≈ 5.21 µg/mL) | inactive | inactive | 25 µM (≈ 5.21 µg/mL) | 3.13 µM (≈ 0.652 µg/mL) | inactive
6 | Cc1oc2c(O)cc(O)cc2c1C=O [PENICIFURAN C] | 12.5 µM (≈ 2.4 µg/mL) | > 25 µM | inactive | inactive | 12.5 µM (≈ 2.4 µg/mL) | 25 µM (≈ 4.8 µg/mL) | inactive
7 | O=C(O)c1cn(C2CC2)c2cc(N3CCNCC3)c(F)cc2c1=O [CIPROFLOXACIN] | 0.625 µM (≈ 0.207 µg/mL) | 0.16 µM (≈ 0.053 µg/mL) |  |  | 0.16 µM (≈ 0.053 µg/mL) | 0.312 µM (≈ 0.103 µg/mL) | 
8 | O=c1oc(CO)c(CO)c2cc(O)cc(O)c12 [PENICIMARIN F] | > 25 µM | > 25 µM | inactive | inactive | 12.5 µM (≈ 2.98 µg/mL) | > 25 µM | inactive
9 | CC(=O)CCC[C@@H]1Cc2cccc(O)c2C(=O)O1 [ASPERGILLUMARIN A] | > 25 µM | > 25 µM | inactive | inactive | > 25 µM | 12.5 µM (≈ 3.1 µg/mL) | inactive
